According to ChEMBL document CHEMBL4152207, “Discovery of potent and selective BRD4 inhibitors capable of blocking TLR3-induced acute airway inflammation” (Eur J Med Chem, 2018):

How the values were obtained:
Mus musculus = test: Pulmonary toxicity in mouse at 1 to 50 mg/kg, ip dosed daily for 1 month by histological analysis; type: organism-based; conditions: in vivo
[1] = target: 5-hydroxytryptamine receptor 1A (Homo sapiens) (UniProt P08908); test: Displacement of [3H]8-OH-DPAT from recombinant human 5-HT1A receptor at 10 uM after 60 mins by scintillation counting analysis relative to control
Sequence of 5-hydroxytryptamine receptor 1A (Homo sapiens) (P08908 whole entry): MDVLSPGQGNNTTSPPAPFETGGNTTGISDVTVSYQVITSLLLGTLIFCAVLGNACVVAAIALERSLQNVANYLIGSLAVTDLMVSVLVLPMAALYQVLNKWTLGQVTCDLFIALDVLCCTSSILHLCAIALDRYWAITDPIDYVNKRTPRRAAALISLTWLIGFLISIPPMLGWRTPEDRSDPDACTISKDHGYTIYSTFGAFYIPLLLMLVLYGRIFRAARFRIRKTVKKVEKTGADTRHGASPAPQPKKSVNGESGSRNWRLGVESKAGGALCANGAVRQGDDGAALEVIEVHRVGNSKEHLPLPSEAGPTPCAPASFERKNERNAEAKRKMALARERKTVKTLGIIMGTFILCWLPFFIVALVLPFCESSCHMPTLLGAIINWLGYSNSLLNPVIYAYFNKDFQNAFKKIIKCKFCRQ

Rattus norvegicus = organism: Rattus norvegicus; test: Displacement of [125I]alpha-dendrotoxin from rat Voltage-gated potassium channel at 10 uM after 60 mins by scintillation counting analysis relative to control
How it was run: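 Run within a commercial off-target panel of receptors and enzymes, with compound tested at a single concentration of 10 μM.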

Cc1cc(/N=N/c2ccc(S(=O)(=O)NC3CCCC3)cc2)c(N)cc1O
Activity (Mus musculus): Non-Toxic
Activity [1]: -0.1%
Activity (Rattus norvegicus): 8.5%
